Source: ChEMBL document CHEMBL2331365, “Discovery of novel 2-hydroxydiarylamide derivatives as TMPRSS4 inhibitors” (Bioorg Med Chem Lett, 2013)
Counter-ions that a name gives are not always drawn.

Legend:
[1] = Cytotoxicity against human SW480 cells overexpressing TMPRSS4 assessed as cell viability at 0.1 uM after 2 days by CCK-8 assay; type: cell-based; settings: read-out: Activity
In short: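 Seeded at 10,000 cells/well, exposed to 0.1 µM compound or none at 37 °C for 2 days; CCK-8 reagent added and absorbance read at 450 nm. Higher value taken as lower cytotoxicity.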

[2] = biological target: T1, Transmembrane protease serine 4 (Homo sapiens, UniProt Q9NRS4); experiment: Inhibition of TMPRSS4 in human SW480 cells assessed as inhibition of cell invasion at 0.1 uM relative to control; type: cell-based
In short: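 SW480 cells overexpressing TMPRSS4 (clone T19) left to invade reconstituted basement membrane (Matrigel) with 0.1 µM compound present. Invasion expressed as percent inhibition relative to DMSO negative control.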

[3] = biological target: T1, Transmembrane protease serine 4; experiment: Inhibition of N-terminal His6-tagged recombinant TMPRSS4 (unknown origin) fused with enterokinase cleavage sequence DYKDDDGDYKDDDDK expressed in Escherichia coli BL21 (DE3) using Z-Phe-Arg-7-amido-4-methylcoumarin hydrochloride as substrate by fluorometric analysis

T1 sequence (Q9NRS4 whole entry): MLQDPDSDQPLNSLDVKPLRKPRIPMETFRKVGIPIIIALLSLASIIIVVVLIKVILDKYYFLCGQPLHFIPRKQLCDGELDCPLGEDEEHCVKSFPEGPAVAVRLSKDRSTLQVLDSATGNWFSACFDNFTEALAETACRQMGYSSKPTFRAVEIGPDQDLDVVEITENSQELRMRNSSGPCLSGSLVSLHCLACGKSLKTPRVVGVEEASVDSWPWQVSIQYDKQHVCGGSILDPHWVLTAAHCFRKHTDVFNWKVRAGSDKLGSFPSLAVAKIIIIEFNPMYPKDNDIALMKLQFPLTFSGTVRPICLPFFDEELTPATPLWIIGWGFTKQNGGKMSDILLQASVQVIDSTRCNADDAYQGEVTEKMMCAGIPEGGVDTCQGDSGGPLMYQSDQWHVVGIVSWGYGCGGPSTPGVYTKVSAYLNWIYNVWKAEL

SMILES	viability at 48 h, 0.1 µM [1] [%]	inhibition [2] [%]	IC50 [3] [µM]
O=C(Nc1cc(C(F)(F)F)cc(C(F)(F)F)c1)c1cc(Cl)ccc1O [IMD-0354]	90	45	11
O=C(Nc1cnc2ccccc2c1)c1cc(Cl)ccc1O	–	–	85
O=C(Nc1ccc(C(F)(F)F)cn1)c1cc(Cl)ccc1O	–	–	> 100
O=C(Nc1cc(C(F)(F)F)cc(C(F)(F)F)c1)c1cc(F)ccc1O	–	–	29
O=C(Nc1cc(C(F)(F)F)cc(C(F)(F)F)c1)c1cccc(Cl)c1O	–	–	12
NCCc1ccc(S(=O)(=O)F)cc1 [4-AMINOETHYLBENZENESULFONYL FLUORIDE HYDROCHLORIDE]	–	–	39
O=C(Nc1cc(C(F)(F)F)ccc1F)c1cc(Cl)ccc1O	–	–	28
O=C(Nc1cc(C(F)(F)F)cc(C(F)(F)F)c1)c1cc(Cl)cnc1O	–	–	> 100
O=C(Nc1cc(C(F)(F)F)cc(C(F)(F)F)c1)c1cc(Br)ccc1O	–	–	13
O=C(Nc1cc(Cl)c(Cl)c(Cl)c1)c1cc(Cl)ccc1O	–	–	> 100
N#Cc1ccc(NC(=O)c2cc(Cl)ccc2O)cc1	–	–	76
COc1c(C(F)(F)F)cc(NC(=O)c2cc(Cl)ccc2O)cc1C(F)(F)F	–	–	12
O=C(Nc1ccc(Br)c(C(F)(F)F)c1)c1cc(Cl)ccc1O	–	–	30
O=C(Nc1cccc(C(F)(F)F)c1)c1cc(Cl)ccc1O	–	–	13
O=C(Nc1cc(C(F)(F)F)cc(C(F)(F)F)c1)c1c[nH]c2ccccc2c1=O	–	–	> 100
O=C(Nc1cc(C(F)(F)F)cc(C(F)(F)F)c1)c1ccc(Cl)cc1O	–	–	12
O=C(Nc1ccccc1)c1cc(Cl)ccc1O	–	–	50
O=C(NCc1cc(C(F)(F)F)cc(C(F)(F)F)c1)c1cc(Cl)ccc1O	–	–	18
O=C(Nc1cc(Cl)cc(Cl)c1)c1cc(Cl)ccc1O	–	–	19
O=C(Nc1ccc(C(F)(F)F)c(C(F)(F)F)c1)c1cc(Cl)ccc1O	–	–	13

SMILES	viability at 48 h, 0.1 µM [1] [%]	inhibition [2] [%]	IC50 [3] [µM]
O=C(Nc1cc(C(F)(F)F)cc(C(F)(F)F)c1)c1cc(Cl)ccc1OCc1ccccc1	–	–	> 100
O=C(Nc1cc(Br)cc(C(F)(F)F)c1)c1cc(Cl)ccc1O	93	43	12
Cc1ccc(O)c(C(=O)Nc2cc(C(F)(F)F)cc(C(F)(F)F)c2)c1	–	–	28
N#Cc1ccc(NC(=O)c2cc(Cl)ccc2O)nc1	–	–	80
COc1ccc(O)c(C(=O)Nc2cc(C(F)(F)F)cc(C(F)(F)F)c2)c1	–	–	29
O=C(Nc1cc(C(F)(F)F)cc(C(F)(F)F)c1)c1ccc2ccccc2c1O	–	–	> 100
O=C(Nc1ccc(Cl)nc1)c1cc(Cl)ccc1O	–	–	> 100
N#Cc1ccc(O)c(C(=O)Nc2cc(C(F)(F)F)cc(C(F)(F)F)c2)c1	–	–	19
O=C(Nc1ncccn1)c1cc(Cl)ccc1O	–	–	> 100
O=C(Nc1ccc(Cl)c(C(F)(F)F)c1)c1cc(Cl)ccc1O	–	–	35
O=C(Nc1ccnc(Cl)c1)c1cc(Cl)ccc1O	–	–	> 100
NC(=O)c1ccc(O)c(C(=O)Nc2cc(C(F)(F)F)cc(C(F)(F)F)c2)c1	–	–	> 100
COc1cc(NC(=O)c2cc(Cl)ccc2O)cc(C(F)(F)F)c1	–	–	16
O=C(Nc1cc(C(F)(F)F)c(Br)c(C(F)(F)F)c1)c1cc(Cl)ccc1O	89	53	6
CC(=O)Oc1ccc(Cl)cc1C(=O)Nc1cc(C(F)(F)F)cc(C(F)(F)F)c1	–	–	> 100
O=C(Nc1cc(C(F)(F)F)cc(C(F)(F)F)c1)c1cc([N+](=O)[O-])ccc1O	96	26	12
O=C(Nc1cc(C(F)(F)F)cc(C(F)(F)F)c1)c1ccccc1O	–	–	> 100
Cc1cc(C)cc(NC(=O)c2cc(Cl)ccc2O)c1	–	–	39
O=C(Nc1cc(C(F)(F)F)ccc1C(F)(F)F)c1cc(Cl)ccc1O	–	–	20
Cc1c(C(F)(F)F)cc(NC(=O)c2cc(Cl)ccc2O)cc1C(F)(F)F	90	43	10
